Calls of active or inactive are those of the source. The calls are words filed in the database; no cut-off is given here.
Legend:
Format in all cases: functional, cell-based
HepG2 = test: Anticancer activity against human HepG2 cells assessed as vacuole formation at 20 uM after 24 hrs by phase contrast microscopic analysis
HeLa [1] = test: Induction of macropinocytosis-like cytosolic vacuolization in human HeLa cells at 20 uM after 24 hrs by transmission electron microscopic analysis
In short: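 HeLa exposed to 20 µM for 24 h, then fixed, dehydrated and resin-embedded. Ultrathin sections on copper grids stained with uranyl acetate and lead citrate, then examined by TEM.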

HeLa [2] = test: Induction of methuosis in human HeLa cells assessed as increase in vacuole formation preincubated cells with vacuolar-type H+-ATPase inhibitor Baf-A1 for 1 hr followed by compound addition measured after 24 hrs by phase contrast microscopic analysis
In short: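 HeLa cells (DMEM, 10% FBS, penicillin/streptomycin, 37 °C, 5% CO2) were given 100 nM bafilomycin A1 for 1 h before compound addition. Vacuole formation was then scored by phase-contrast imaging of live cells.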

C[C@H]1[C@H](C)CC[C@]2(C(=O)O)CC[C@]3(C)C(=CC[C@@H]4[C@@]5(C)Cc6cnn(-c7ccc(C#N)cc7)c6C(C)(C)[C@@H]5CC[C@]43C)[C@H]12
Activity (HepG2): Active
Activity (HeLa [1]): Active
Activity (HeLa [2]): inactive

Reference: ChEMBL document CHEMBL4038311, “An Ursolic Acid Derived Small Molecule Triggers Cancer Cell Death through Hyperstimulation of Macropinocytosis” (J Med Chem, 2017)
